Experimental data taken from PMC8802302 (Journal of Medicinal Chemistry, 2021).

What was measured:
DRAK1 (DRAK1-NLuc) = biological target: T1, DRAK1 (DRAK1-NLuc) (Homo sapiens, UniProt Q9UEE5); assay: NanoBRET cellular target engagement assay; type: cell-based
T1 sequence (Q9UEE5 1-414): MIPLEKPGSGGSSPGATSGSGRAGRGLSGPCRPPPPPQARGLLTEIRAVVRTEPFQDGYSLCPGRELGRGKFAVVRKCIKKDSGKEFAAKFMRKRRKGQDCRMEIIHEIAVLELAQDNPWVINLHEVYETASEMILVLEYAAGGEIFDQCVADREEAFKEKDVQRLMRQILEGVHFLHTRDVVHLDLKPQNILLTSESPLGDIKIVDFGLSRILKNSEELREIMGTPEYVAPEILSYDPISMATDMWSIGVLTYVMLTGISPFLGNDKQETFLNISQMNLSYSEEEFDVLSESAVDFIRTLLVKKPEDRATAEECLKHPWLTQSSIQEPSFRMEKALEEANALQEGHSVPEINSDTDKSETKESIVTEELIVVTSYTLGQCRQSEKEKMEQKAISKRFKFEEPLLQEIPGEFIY

ULK2 = biological target: T2, ULK2 (Homo sapiens, UniProt Q8IYT8); assay: Eurofins kinase enzymatic radiometric assay; type: biochemical
T2 sequence (Q8IYT8 1-1036): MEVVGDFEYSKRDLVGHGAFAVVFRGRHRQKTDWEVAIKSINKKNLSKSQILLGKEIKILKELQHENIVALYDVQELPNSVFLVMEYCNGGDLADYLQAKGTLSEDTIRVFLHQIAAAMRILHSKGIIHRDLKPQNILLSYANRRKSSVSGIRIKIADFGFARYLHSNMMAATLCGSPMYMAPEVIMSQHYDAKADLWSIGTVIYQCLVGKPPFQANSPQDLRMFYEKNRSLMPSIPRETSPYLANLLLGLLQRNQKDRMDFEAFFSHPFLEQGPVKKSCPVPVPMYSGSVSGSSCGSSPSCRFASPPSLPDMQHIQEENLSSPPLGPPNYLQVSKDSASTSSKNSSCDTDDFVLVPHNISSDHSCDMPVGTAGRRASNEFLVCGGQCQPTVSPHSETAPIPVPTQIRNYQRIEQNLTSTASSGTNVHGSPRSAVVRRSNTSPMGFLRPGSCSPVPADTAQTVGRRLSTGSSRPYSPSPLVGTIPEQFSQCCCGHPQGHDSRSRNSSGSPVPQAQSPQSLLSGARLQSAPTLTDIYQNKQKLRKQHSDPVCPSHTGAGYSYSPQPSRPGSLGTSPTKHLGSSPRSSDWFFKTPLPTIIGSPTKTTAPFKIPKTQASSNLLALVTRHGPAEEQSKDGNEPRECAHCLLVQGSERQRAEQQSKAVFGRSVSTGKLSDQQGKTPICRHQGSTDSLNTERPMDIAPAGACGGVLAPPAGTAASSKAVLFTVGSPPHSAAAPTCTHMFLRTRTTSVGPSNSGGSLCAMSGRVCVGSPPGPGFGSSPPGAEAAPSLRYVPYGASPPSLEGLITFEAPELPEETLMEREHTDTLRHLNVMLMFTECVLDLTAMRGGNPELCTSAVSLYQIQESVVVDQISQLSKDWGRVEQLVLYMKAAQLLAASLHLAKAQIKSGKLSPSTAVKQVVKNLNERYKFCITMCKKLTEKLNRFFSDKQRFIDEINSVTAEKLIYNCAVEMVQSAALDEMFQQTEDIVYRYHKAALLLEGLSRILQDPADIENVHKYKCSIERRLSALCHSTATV
Outline: (§1)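 Radiometric kinase activity assay with ATP at the Km for each kinase. Test compounds were run as 9-point dose–response curves in duplicate to give IC50.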

DRAK2 = biological target: T3, DRAK2 (Homo sapiens, UniProt O94768); assay: Eurofins kinase enzymatic radiometric assay; type: biochemical
T3 sequence (O94768 1-372): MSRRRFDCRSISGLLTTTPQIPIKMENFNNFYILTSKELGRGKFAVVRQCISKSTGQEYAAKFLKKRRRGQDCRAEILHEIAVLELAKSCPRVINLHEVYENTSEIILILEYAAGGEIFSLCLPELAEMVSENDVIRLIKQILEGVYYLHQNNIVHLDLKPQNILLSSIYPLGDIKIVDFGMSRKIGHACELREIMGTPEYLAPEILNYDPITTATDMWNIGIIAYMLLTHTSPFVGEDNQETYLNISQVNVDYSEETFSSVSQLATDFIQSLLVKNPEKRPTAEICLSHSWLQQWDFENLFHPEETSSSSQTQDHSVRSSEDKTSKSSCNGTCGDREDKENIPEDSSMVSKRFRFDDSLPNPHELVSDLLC
Outline: as §1

[1] = test system: 403 wild-type (WT) human kinases; assay: DiscoverX scanMAX kinome-wide selectivity screen; type: binding; conditions: 403 WT human kinases; for no. kinases with PoC < 10: DiscoverX scanMAX, 1 μM; for S10 (1 μM): Percentage of screened kinases with PoC values < 10 at 1 μM
16-member kinase panel = assay: Eurofins custom enzymatic kinase panel, count of kinases inhibited; type: biochemical; conditions: 16-member Eurofins panel, 1 μM
Outline: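 Radiometric kinase assays were run with ATP at Km. Each test compound was tested at a single concentration of 1 μM, in duplicate, against each panel kinase, with results as percent of control. The count is the number of kinases at ≤ 10 PoC, i.e. inhibited ≥ 90%.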

PAMPA permeability = type: in vitro ADME; conditions: PBS pH 7.4, 5 h incubation
Outline: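 DMSO stocks of test compound were diluted in PBS pH 7.4 and added to the donor side of a precoated PAMPA plate, with PBS pH 7.4 as acceptor, for 5 h. Both compartments were quantified by chemiluminescent nitrogen detection against a calibration curve, with background nitrogen corrected. Effective permeability was calculated from donor and acceptor concentrations, using measured rather than assumed solubility.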

LRRK2 = LRRK2 (Homo sapiens, UniProt Q5S007); assay: NanoBRET assay follow-up; type: cell-based; conditions: singlicate (n = 1) dose–response
JAK2 = JAK2 (Homo sapiens, UniProt O60674); assay: Eurofins kinase enzymatic radiometric assay; type: biochemical
Outline: as §1

Chain of JAK2 (O60674 whole entry): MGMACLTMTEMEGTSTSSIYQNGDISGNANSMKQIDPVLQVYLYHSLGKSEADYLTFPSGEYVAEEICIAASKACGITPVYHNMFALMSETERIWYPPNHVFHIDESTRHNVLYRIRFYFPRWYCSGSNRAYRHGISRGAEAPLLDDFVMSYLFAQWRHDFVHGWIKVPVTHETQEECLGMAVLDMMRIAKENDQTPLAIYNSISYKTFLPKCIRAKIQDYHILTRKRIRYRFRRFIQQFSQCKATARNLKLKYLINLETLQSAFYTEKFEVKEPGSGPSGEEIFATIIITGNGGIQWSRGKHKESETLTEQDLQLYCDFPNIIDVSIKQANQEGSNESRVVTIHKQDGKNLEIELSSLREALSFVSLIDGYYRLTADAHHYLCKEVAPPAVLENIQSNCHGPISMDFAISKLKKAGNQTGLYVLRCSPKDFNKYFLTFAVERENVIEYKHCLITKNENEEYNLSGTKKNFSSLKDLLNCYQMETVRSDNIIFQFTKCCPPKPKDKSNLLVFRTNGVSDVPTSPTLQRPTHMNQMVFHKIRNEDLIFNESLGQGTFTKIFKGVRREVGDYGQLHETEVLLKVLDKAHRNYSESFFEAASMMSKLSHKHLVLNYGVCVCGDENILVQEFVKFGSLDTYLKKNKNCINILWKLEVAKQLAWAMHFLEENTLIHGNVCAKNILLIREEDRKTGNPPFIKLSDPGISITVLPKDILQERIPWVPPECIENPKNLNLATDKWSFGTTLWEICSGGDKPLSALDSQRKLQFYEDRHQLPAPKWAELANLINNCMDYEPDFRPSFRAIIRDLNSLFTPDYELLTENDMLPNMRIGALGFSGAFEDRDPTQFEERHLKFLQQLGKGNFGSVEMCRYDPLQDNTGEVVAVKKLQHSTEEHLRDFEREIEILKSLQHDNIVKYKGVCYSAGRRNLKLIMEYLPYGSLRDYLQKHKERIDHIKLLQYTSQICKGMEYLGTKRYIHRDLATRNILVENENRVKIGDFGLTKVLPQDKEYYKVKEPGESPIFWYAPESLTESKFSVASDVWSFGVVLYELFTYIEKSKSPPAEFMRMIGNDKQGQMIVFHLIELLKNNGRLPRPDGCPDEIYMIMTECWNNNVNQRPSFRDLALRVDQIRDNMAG
Chain of LRRK2 (Q5S007 whole entry): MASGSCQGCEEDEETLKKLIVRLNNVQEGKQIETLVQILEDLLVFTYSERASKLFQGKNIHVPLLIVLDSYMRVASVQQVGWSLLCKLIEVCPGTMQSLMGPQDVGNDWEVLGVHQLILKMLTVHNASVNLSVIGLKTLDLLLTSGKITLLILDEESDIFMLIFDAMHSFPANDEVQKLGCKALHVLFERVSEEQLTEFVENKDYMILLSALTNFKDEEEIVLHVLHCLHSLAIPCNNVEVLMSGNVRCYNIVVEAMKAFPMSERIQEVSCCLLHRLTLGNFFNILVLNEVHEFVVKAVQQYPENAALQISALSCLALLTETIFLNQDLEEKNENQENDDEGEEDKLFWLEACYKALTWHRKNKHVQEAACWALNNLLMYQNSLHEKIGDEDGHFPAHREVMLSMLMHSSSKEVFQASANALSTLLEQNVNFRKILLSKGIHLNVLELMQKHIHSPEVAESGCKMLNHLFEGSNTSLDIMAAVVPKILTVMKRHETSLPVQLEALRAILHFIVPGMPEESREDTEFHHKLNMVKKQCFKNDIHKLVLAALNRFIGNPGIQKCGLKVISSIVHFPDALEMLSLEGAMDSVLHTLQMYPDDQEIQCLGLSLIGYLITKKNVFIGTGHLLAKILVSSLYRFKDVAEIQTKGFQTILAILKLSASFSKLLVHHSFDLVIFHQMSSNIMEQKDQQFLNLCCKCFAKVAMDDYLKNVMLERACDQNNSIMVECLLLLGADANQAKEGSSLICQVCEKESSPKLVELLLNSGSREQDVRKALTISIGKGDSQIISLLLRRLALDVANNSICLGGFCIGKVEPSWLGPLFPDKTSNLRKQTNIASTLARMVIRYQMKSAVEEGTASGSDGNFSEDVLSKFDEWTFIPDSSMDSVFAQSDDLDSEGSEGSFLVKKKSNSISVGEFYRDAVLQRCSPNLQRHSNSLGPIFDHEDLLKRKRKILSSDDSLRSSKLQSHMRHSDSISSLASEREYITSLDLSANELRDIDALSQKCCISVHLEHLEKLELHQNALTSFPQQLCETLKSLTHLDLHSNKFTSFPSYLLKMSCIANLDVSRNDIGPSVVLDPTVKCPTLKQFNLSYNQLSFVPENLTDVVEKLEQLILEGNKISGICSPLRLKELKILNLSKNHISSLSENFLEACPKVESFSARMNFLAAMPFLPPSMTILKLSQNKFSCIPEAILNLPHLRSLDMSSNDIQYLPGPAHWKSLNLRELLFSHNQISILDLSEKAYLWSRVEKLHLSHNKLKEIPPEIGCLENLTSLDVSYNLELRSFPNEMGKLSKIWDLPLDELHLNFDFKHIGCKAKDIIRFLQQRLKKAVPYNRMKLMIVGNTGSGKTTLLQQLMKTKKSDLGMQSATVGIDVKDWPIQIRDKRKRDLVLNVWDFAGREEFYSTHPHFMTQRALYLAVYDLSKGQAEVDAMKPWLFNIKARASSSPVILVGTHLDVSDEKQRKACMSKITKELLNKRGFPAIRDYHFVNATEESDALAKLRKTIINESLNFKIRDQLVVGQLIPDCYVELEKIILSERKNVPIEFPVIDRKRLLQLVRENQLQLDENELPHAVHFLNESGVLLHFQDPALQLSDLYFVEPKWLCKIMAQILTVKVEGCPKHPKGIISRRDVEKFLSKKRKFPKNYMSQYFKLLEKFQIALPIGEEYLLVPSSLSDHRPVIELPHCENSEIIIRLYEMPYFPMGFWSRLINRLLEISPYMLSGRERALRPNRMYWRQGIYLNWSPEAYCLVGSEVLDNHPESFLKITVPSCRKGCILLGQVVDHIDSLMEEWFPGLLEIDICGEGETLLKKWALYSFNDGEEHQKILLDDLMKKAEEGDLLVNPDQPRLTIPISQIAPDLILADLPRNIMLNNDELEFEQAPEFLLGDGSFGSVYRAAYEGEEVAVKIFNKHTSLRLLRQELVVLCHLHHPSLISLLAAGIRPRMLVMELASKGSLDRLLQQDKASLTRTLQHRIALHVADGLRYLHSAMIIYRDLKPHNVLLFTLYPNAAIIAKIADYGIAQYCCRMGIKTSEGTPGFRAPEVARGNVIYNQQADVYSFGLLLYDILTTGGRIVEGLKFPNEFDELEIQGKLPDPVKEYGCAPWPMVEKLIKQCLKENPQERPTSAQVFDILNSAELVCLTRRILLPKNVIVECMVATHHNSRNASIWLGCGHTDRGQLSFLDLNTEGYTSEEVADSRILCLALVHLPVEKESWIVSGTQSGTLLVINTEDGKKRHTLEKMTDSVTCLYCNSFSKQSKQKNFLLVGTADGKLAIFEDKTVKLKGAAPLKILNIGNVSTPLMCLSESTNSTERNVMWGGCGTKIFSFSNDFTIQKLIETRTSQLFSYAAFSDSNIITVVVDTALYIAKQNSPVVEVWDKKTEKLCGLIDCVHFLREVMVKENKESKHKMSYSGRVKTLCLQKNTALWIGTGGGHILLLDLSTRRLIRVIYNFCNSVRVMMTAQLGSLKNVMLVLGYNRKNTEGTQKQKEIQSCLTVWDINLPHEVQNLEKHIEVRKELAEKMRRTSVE

Row | SMILES | fold loss in potency, enzymatic versus NanoBRET, DRAK1 (DRAK1 (DRAK1-NLuc)) [fold] | DRAK1 NanoBRET IC50 (DRAK1 (DRAK1-NLuc); HEK293, 0.5 μM tracer K-9, n = 1 where no error, SEM n = 3) | IC50 (ULK2) [µM] | IC50 (DRAK2) [µM] | no. kinases with PoC < 10 [1] | S10 (1 μM) [1] | no. kinases ≤ 10 PoC in enzyme panel (16-member kinase panel) | Pe (permeability coefficient, PAMPA) (PAMPA permeability) | LRRK2 NanoBRET IC50 (LRRK2) | IC50 (JAK2) [µM]
1 | Cc1nn(CC(F)(F)F)cc1Nc1ncc(C2CC2)c(NCCCNC(=O)C2CCC2)n1 [Compound 4, N-(3-((5-Cyclopropyl-2-((3-methyl-1-(2,2,2-trifluoroethyl)-1H-pyrazol-4-yl)amino)pyrimidin-4-yl)amino)propyl)cyclobutanecarboxamide] | < 10 | submicromolar | 1.74 | 0.062 | 11 | 0.027 | 1 |  |  | 
2 | Cc1nn(CC(F)(F)F)cc1Nc1ncc(C2CC2)c(NCCc2c[nH]cn2)n1 [Compound 3, N^4-(2-(1H-Imidazol-4-yl)ethyl)-5-cyclopropyl-N^2-(3-methyl-1-(2,2,2-trifluoroethyl)-1H-pyrazol-4-yl)pyrimidine-2,4-diamine] |  |  |  |  | 2 | 0.005 | 0 | low permeability | did not have any activity | 
3 | O=C(NCCCNc1ccnc(Nc2cccc(NC(=O)N3CCCC3)c2)n1)C1CCC1 [Compound 17, N-(3-((4-((3-(Cyclobutanecarboxamido)propyl)amino)pyrimidin-2-yl)amino)phenyl)pyrrolidine-1-carboxamide] | < 10 |  |  |  | 3 | 0.007 | 0 |  |  | > 10
